Structures are written as SMILES.

The test concerns HEp-2 viability, luminescence (CellTiter-Glo). Description: viability of uninfected HEp-2 host cells – cell-based, synthesized compounds, set 9, cytotoxicity control for RSV antiviral project, dose response (AID 504826). In a few lines: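 Test system: uninfected HEp-2 human cells, ATP-based viability; Measure: % viability and fitted CC50; Signal: CellTiter-Glo ATP luminescence; Timing: compound exposure six days at 37 °C, 5% CO2.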
On to `COCCCNC(=O)c1ccc(Cn2c(=O)c3ccccc3n(Cc3ccc(Br)cc3)c2=O)cc1`, for which the CC50 was 126 µM. For `COc1ccccc1CNC(=O)C1CCN(S(=O)(=O)c2cccc3nonc23)CC1`, the CC50 is 146 µM. With `COCCCNC(=O)c1ccc(Cn2c(=O)c3ccccc3n(Cc3ccc(C(F)(F)F)cc3)c2=O)cc1`, the CC50 is 95.7 µM. The result for `COCCCNC(=O)c1ccc(Cn2c(=O)c3ccccc3n(Cc3ccc(C)c(C(F)(F)F)c3)c2=O)cc1` reads 75.2 µM; that for `COCCCNC(=O)c1ccc(Cn2c(=O)c3ccccc3n(Cc3ccc(OC)cc3)c2=O)cc1`, 121 µM. Turning to `COCCCNC(=O)c1ccc(Cn2c(=O)c3ccccc3n(Cc3ccc([N+](=O)[O-])cc3)c2=O)cc1`, the cytotoxic concentration (CC50) is 115 µM. The result for `Cc1ccc(C)c(NC(=O)[C@@H]2CCCN2S(=O)(=O)c2cccc3cccnc23)c1` reads 25 µM.

The values are drawn from PubChem BioAssay AID504826 (Southern Research Specialized Biocontainment Screening …, 2011).
